Reference: ChEMBL document CHEMBL1821704, “Diarylheptanoids from Curcuma kwangsiensis and their inhibitory activity on nitric oxide production in lipopolysaccharide-activated macrophages” (Bioorg Med Chem Lett, 2011)

What was measured:
[1] = tested on: RAW264.7; experiment: Cytotoxicity against mouse RAW264.7 cells at 100 uM after 24 hrs by MTT assay; format: cell-based; conditions: raw264.7, 24 h
[2] = tested on: RAW264.7; experiment: Inhibition of LPS-induced nitric oxide production in mouse RAW264.7 cells after 24 hrs by Griess reaction based spectrophotometry; format: functional, cell-based; conditions: RAW264.7, 24 h
Method in brief: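 Cells plated at 1 × 10⁵ cells/well and stimulated with LPS, with or without compound, for 24 h at 37 °C. Nitrite was read at 550 nm against a sodium nitrite standard curve. Triplicate wells; mean SD of three independent experiments.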

SMILES | Activity [1] | IC50 [2] [µM]
Oc1ccc(CC[C@H](O)C[C@H](O)CCc2ccc(O)c(O)c2)cc1 (relative stereo) | Toxic | 3.13
CC(=O)O[C@H](CCc1ccc(O)c(O)c1)C[C@H](O)CCc1ccc(O)c(O)c1 | Toxic | 35.5
C[C@]12CCC(=O)C=C1CC[C@@H]1[C@@H]2[C@@H](O)C[C@@]2(C)[C@H]1CC[C@]2(O)C(=O)CO [HYDROCORTISONE] | Non-toxic | 
COc1cc(CC[C@@H](O)C[C@H](O)CCc2ccc(O)c(O)c2)ccc1O | Non-toxic | 25.8
O=C(CCc1ccc(O)cc1)C[C@@H](O)CCc1ccccc1 | Non-toxic | 75.7
COc1cc(CCC(=O)C[C@@H](O)CCc2ccc(O)cc2)ccc1O | Non-toxic | 37.5
CC(=O)O[C@H](CCc1ccc(O)c(O)c1)C[C@H](O)CCc1ccc(O)cc1 | Toxic | 9.52
COc1cc(CC[C@@H](O)C[C@@H](O)CCc2ccc(O)cc2)cc(O)c1O (relative stereo) | Toxic | 2.41
COc1cc(CC[C@@H](O)C[C@@H](O)CCc2ccc(O)cc2)ccc1O (relative stereo) | Non-toxic | 2.81
CC(=O)O[C@@H](CCc1ccc(O)c(O)c1)C[C@@H](O)CCc1ccc(O)cc1 | Toxic | 9.52
CC(=O)O[C@H](CCc1ccc(O)cc1)C[C@@H](CCc1ccc(O)c(O)c1)OC(C)=O | Non-toxic | 10.7
COc1cc(CCC(=O)C[C@@H](O)CCc2ccc(O)c(O)c2)ccc1O | Toxic | 9.37
Oc1ccc(CC[C@@H](O)C[C@H](O)CCc2ccc(O)cc2)cc1 [(+)-HANNOKINOL] | Non-toxic | > 100
CC(=O)O[C@H](CCc1ccc(O)c(O)c1)C[C@@H](CCc1ccc(O)c(O)c1)OC(C)=O | Toxic | 7.98
O=C(CCc1ccc(O)cc1)C[C@@H](O)CCc1ccc(O)c(O)c1 | Non-toxic | 82.8
CC(=O)O[C@H](CCc1ccc(O)cc1)C[C@H](O)CCc1ccc(O)cc1 | Non-toxic | 32
COc1ccc2c(c1)c(CC(=O)O)c(C)n2C(=O)c1ccc(Cl)cc1 [INDOMETHACIN] | Non-toxic | 
Oc1ccc(CC[C@@H](O)C[C@@H](O)CCc2ccc(O)cc2)cc1 | Non-toxic | > 100
Oc1ccc(CC[C@@H](O)C[C@H](O)CCc2ccc(O)c(O)c2)cc1 | Non-toxic | 11.5
